The term EC50 denotes the midpoint of the concentration-response curve. A word on the IC50: it is the concentration that gives 50% inhibition. In general, Emax refers to the maximal effect, on the per cent scale that the assay sets.

Where a SMILES comes first, the peptide text is derived from it. [ ]: non-standard residue; d: D form. Cha = N[C@@H](CC1CCCCC1)C(=O)O

Assay [1] concerns the target T1, Pituitary adenylate cyclase-activating polypeptide type I receptor (Homo sapiens, UniProt P41586). Description: Agonist activity at human recombinant PAC1 receptor expressed in CHO cells assessed as PACAP38-induced calcium mobilization by FLIPR assay. In kind it is functional, cell-based. A digest of the protocol:
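CHO cells stably expressing recombinant human PAC1, plated 24 h before assay, loaded with fluo-4 AM for 60 min at 37 °C in the dark, then rinsed into HBSS for 15 min at 37 °C. EC50 and efficacy came from nonlinear regression; 4-10 independent assays in duplicate.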
For orientation: A change in cytosolic calcium serves as a functional read-out for many receptors and channels.
Target sequence in this assay (P41586 whole entry): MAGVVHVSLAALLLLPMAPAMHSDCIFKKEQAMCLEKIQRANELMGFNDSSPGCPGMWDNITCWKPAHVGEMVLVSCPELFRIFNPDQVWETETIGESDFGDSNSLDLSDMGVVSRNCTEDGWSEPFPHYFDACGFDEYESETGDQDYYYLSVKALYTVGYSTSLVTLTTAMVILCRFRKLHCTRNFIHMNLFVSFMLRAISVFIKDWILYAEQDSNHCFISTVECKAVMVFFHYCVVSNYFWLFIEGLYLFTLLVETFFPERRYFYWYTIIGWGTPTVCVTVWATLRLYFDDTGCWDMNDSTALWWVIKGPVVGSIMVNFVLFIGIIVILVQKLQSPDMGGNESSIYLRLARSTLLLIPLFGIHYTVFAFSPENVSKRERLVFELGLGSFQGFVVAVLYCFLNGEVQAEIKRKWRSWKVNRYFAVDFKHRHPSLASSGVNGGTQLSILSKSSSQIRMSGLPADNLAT

Assay [2] deals with T1, Pituitary adenylate cyclase-activating polypeptide type I receptor. Put plainly: Displacement of [125I]Ac-PACAP27 from human recombinant PAC1 receptor expressed in CHO cells by gamma- counter. The format is cell-based.
Target sequence in this assay (P41586 whole entry): as above
For assay [3] the target is unchanged. Description: Agonist activity at human recombinant PAC1 receptor expressed in CHO cells assessed as PACAP38-induced calcium mobilization by FLIPR assay relative to PACAP38. The format is functional, cell-based. A digest of the protocol: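 CHO cells stably expressing recombinant human PAC1, plated 24 h before assay, loaded with fluo-4 AM for 60 min at 37 °C in the dark, then rinsed into HBSS for 15 min at 37 °C. Peptide was added 18 s into a 150 s read (ex 480/em 525 nm), at final concentrations of 1 × 10-12 to 1 × 10^-5 M. Response was normalised to 1 × 10^-5 M PACAP38 on each plate. EC50 and efficacy came from nonlinear regression; 4-10 independent assays in duplicate.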
Target sequence in this assay (P41586 21-468 limits assumed): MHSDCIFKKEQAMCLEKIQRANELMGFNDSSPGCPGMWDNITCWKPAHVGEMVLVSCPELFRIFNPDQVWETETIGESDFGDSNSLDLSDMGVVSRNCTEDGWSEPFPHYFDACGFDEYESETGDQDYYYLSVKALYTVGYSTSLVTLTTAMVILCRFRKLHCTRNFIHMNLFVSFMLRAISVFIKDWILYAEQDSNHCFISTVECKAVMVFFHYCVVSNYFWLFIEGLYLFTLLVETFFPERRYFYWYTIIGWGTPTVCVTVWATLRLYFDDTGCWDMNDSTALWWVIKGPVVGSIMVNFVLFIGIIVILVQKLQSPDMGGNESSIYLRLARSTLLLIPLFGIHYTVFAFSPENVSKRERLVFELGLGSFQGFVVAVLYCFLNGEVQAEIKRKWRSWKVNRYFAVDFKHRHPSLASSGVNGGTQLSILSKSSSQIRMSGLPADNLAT

On to `CC[C@H](C)[C@H](NC(=O)CNC(=O)[C@H](CC(=O)O)NC(=O)[C@H](CO)NC(=O)[C@@H](N)Cc1cnc[nH]1)C(=O)N[C@@H](CC1CCCCC1)C(=O)N[C@H](C(=O)N[C@@H](CC(=O)O)C(=O)N[C@@H](CO)C(=O)N[C@@H](Cc1ccc(O)cc1)C(=O)N[C@@H](CO)C(=O)N[C@@H](CCCNC(=N)N)C(=O)N[C@@H](Cc1ccc(O)cc1)C(=O)N[C@@H](CCCNC(=N)N)C(=O)N[C@@H](CCCCN)C(=O)N[C@@H](CCC(N)=O)C(=O)N[C@@H](CCSC)C(=O)N[C@@H](C)C(=O)N[C@H](C(=O)N[C@@H](CCCCN)C(=O)N[C@@H](CCCCN)C(=O)N[C@@H](Cc1ccc(O)cc1)C(=O)N[C@@H](CC(C)C)C(=O)N[C@@H](C)C(=O)N[C@@H](C)C(=O)N[C@H](C(=O)N[C@@H](CC(C)C)C(N)=O)C(C)C)C(C)C)[C@@H](C)O`, for which, in assay [1], the EC50 is 8.4 nM. For the same compound, the IC50 in assay [2] stood at 11 nM. Besides, the Emax in assay [3] worked out at 105%.

As for `CC[C@H](C)[C@H](NC(=O)CNC(=O)[C@H](CC(=O)O)NC(=O)[C@H](CO)NC(=O)[C@@H](N)Cc1cnc[nH]1)C(=O)N[C@@H](Cc1ccccc1)C(=O)N[C@@H](C)C(=O)N[C@@H](CC(=O)O)C(=O)N[C@@H](CO)C(=O)N[C@@H](Cc1ccc(O)cc1)C(=O)N[C@@H](CO)C(=O)N[C@@H](CCCNC(=N)N)C(=O)N[C@@H](Cc1ccc(O)cc1)C(=O)N[C@@H](CCCNC(=N)N)C(=O)N[C@@H](CCCCN)C(=O)N[C@@H](CCC(N)=O)C(=O)N[C@@H](CCSC)C(=O)N[C@@H](C)C(=O)N[C@H](C(=O)N[C@@H](CCCCN)C(=O)N[C@@H](CCCCN)C(=O)N[C@@H](Cc1ccc(O)cc1)C(=O)N[C@@H](CC(C)C)C(=O)N[C@@H](C)C(=O)N[C@@H](C)C(=O)N[C@H](C(=O)N[C@@H](CC(C)C)C(N)=O)C(C)C)C(C)C`, the EC50 in assay [1] is 8.75 nM. Further, in assay [2], the IC50 is 10.8 nM. The Emax in assay [3] came out at 112%.

`CC[C@H](C)[C@H](NC(=O)CNC(=O)[C@H](CC(=O)O)NC(=O)[C@H](CO)NC(=O)[C@@H](N)Cc1cnc[nH]1)C(=O)N[C@@H](Cc1ccc(O)cc1)C(=O)N[C@H](C(=O)N[C@@H](CC(=O)O)C(=O)N[C@@H](CO)C(=O)N[C@@H](Cc1ccc(O)cc1)C(=O)N[C@@H](CO)C(=O)N[C@@H](CCCNC(=N)N)C(=O)N[C@@H](Cc1ccc(O)cc1)C(=O)N[C@@H](CCCNC(=N)N)C(=O)N[C@@H](CCCCN)C(=O)N[C@@H](CCC(N)=O)C(=O)N[C@@H](CCSC)C(=O)N[C@@H](C)C(=O)N[C@H](C(=O)N[C@@H](CCCCN)C(=O)N[C@@H](CCCCN)C(=O)N[C@@H](Cc1ccc(O)cc1)C(=O)N[C@@H](CC(C)C)C(=O)N[C@@H](C)C(=O)N[C@@H](C)C(=O)N[C@H](C(=O)N[C@@H](CC(C)C)C(=O)NCC(=O)N[C@@H](CCCCN)C(=O)N[C@@H](CCCNC(=N)N)C(=O)N[C@@H](Cc1ccc(O)cc1)C(=O)N[C@@H](CCCCN)C(=O)N[C@@H](CCC(N)=O)C(=O)N[C@@H](CCCNC(=N)N)C(=O)N[C@H](C(=O)N[C@@H](CCCCN)C(=O)N[C@@H](CC(N)=O)C(=O)N[C@@H](CCCCN)C(N)=O)C(C)C)C(C)C)C(C)C)[C@@H](C)O` (H-HSDGIYTDSYSRYRKQMAVKKYLAAVLGKRYKQRVKNK-NH2): in assay [1], the EC50 is 2.7 nM. For the same compound, the IC50 in assay [2] worked out at 6.7 nM. Besides, the Emax in assay [3] turned out to be 99.4%.

With `CC[C@H](C)[C@H](NC(=O)CNC(=O)[C@@H](CC(=O)O)NC(=O)[C@H](CO)NC(=O)[C@@H](N)Cc1cnc[nH]1)C(=O)N[C@@H](Cc1ccccc1)C(=O)N[C@H](C(=O)N[C@@H](CC(=O)O)C(=O)N[C@@H](CO)C(=O)N[C@@H](Cc1ccc(O)cc1)C(=O)N[C@@H](CO)C(=O)N[C@@H](CCCNC(=N)N)C(=O)N[C@@H](Cc1ccc(O)cc1)C(=O)N[C@@H](CCCNC(=N)N)C(=O)N[C@@H](CCCCN)C(=O)N[C@@H](CCC(N)=O)C(=O)N[C@@H](CCSC)C(=O)N[C@@H](C)C(=O)N[C@H](C(=O)N[C@@H](CCCCN)C(=O)N[C@@H](CCCCN)C(=O)N[C@@H](Cc1ccc(O)cc1)C(=O)N[C@@H](CC(C)C)C(=O)N[C@@H](C)C(=O)N[C@@H](C)C(=O)N[C@H](C(=O)N[C@@H](CC(C)C)C(=O)NCC(=O)N[C@@H](CCCCN)C(=O)N[C@@H](CCCNC(=N)N)C(=O)N[C@@H](Cc1ccc(O)cc1)C(=O)N[C@@H](CCCCN)C(=O)N[C@@H](CCC(N)=O)C(=O)N[C@@H](CCCNC(=N)N)C(=O)N[C@H](C(=O)N[C@@H](CCCCN)C(=O)N[C@@H](CC(N)=O)C(=O)N[C@@H](CCCCN)C(N)=O)C(C)C)C(C)C)C(C)C)[C@@H](C)O`, in assay [1], the EC50 was 7.6 nM. In addition, the 50% inhibitory concentration (IC50) in assay [2] was determined as 7.2 nM. The Emax in assay [3] stood at 98.6%.

On to `CC[C@H](C)[C@H](NC(=O)CNC(=O)[C@H](CC(=O)O)NC(=O)[C@H](CO)NC(=O)[C@H](Cc1cnc[nH]1)NC(C)=O)C(=O)N[C@@H](Cc1ccccc1)C(=O)N[C@H](C(=O)N[C@@H](CC(=O)O)C(=O)N[C@@H](CO)C(=O)N[C@@H](Cc1ccc(O)cc1)C(=O)N[C@@H](CO)C(=O)N[C@@H](CCCNC(=N)N)C(=O)N[C@@H](Cc1ccc(O)cc1)C(=O)N[C@@H](CCCNC(=N)N)C(=O)N[C@@H](CCCCN)C(=O)N[C@@H](CCC(N)=O)C(=O)N[C@@H](CCSC)C(=O)N[C@@H](C)C(=O)N[C@H](C(=O)N[C@@H](CCCCN)C(=O)N[C@@H](CCCCN)C(=O)N[C@@H](Cc1ccc(O)cc1)C(=O)N[C@@H](CC(C)C)C(=O)N[C@@H](C)C(=O)N[C@@H](C)C(=O)N[C@H](C(=O)N[C@@H](CC(C)C)C(N)=O)C(C)C)C(C)C)[C@@H](C)O`, for which the EC50 in assay [1] was determined as 9.7 nM. For the same compound, the IC50 in assay [2] was 8.2 nM. In assay [3], the Emax was determined as 96.3%.

For the compound `CC[C@H](C)[C@H](NC(=O)CNC(=O)[C@H](CC(=O)O)NC(=O)[C@H](CO)NC(=O)[C@@H](N)Cc1cnc[nH]1)C(=O)N[C@@H](CC1CCCCC1)C(=O)N[C@H](C(=O)N[C@@H](CC(=O)O)C(=O)N[C@@H](CO)C(=O)N[C@@H](Cc1ccc(O)cc1)C(=O)N[C@@H](CO)C(=O)N[C@@H](CCCNC(=N)N)C(=O)N[C@@H](Cc1ccc(O)cc1)C(=O)N[C@@H](CCCNC(=N)N)C(=O)N[C@@H](CCCCN)C(=O)N[C@@H](CCC(N)=O)C(=O)N[C@@H](CCSC)C(=O)N[C@@H](C)C(=O)N[C@H](C(=O)N[C@@H](CCCCN)C(=O)N[C@@H](CCCCN)C(=O)N[C@@H](Cc1ccc(O)cc1)C(=O)N[C@@H](CC(C)C)C(=O)N[C@@H](C)C(=O)N[C@@H](C)C(=O)N[C@H](C(=O)N[C@@H](CC(C)C)C(=O)NCC(=O)N[C@@H](CCCCN)C(=O)N[C@@H](CCCNC(=N)N)C(=O)N[C@@H](Cc1ccc(O)cc1)C(=O)N[C@@H](CCCCN)C(=O)N[C@@H](CCC(N)=O)C(=O)N[C@@H](CCCNC(=N)N)C(=O)N[C@H](C(=O)N[C@@H](CCCCN)C(=O)N[C@@H](CC(N)=O)C(=O)N[C@@H](CCCCN)C(N)=O)C(C)C)C(C)C)C(C)C)[C@@H](C)O` (H-HSDGI[Cha]TDSYSRYRKQMAVKKYLAAVLGKRYKQRVKNK-NH2), in assay [1], the EC50 is 2.6 nM. In addition, in assay [2], the IC50 stood at 6.6 nM. In addition, in assay [3], the Emax was found to be 97.7%.

Regarding `CC[C@H](C)[C@H](NC(=O)CNC(=O)[C@H](CC(=O)O)NC(=O)[C@H](CO)NC(=O)[C@@H](N)Cc1cnc[nH]1)C(=O)N[C@@H](C)C(=O)N[C@H](C(=O)N[C@@H](CC(=O)O)C(=O)N[C@@H](CO)C(=O)N[C@@H](Cc1ccc(O)cc1)C(=O)N[C@@H](CO)C(=O)N[C@@H](CCCNC(=N)N)C(=O)N[C@@H](Cc1ccc(O)cc1)C(=O)N[C@@H](CCCNC(=N)N)C(=O)N[C@@H](CCCCN)C(=O)N[C@@H](CCC(N)=O)C(=O)N[C@@H](CCSC)C(=O)N[C@@H](C)C(=O)N[C@H](C(=O)N[C@@H](CCCCN)C(=O)N[C@@H](CCCCN)C(=O)N[C@@H](Cc1ccc(O)cc1)C(=O)N[C@@H](CC(C)C)C(=O)N[C@@H](C)C(=O)N[C@@H](C)C(=O)N[C@H](C(=O)N[C@@H](CC(C)C)C(=O)NCC(=O)N[C@@H](CCCCN)C(=O)N[C@@H](CCCNC(=N)N)C(=O)N[C@@H](Cc1ccc(O)cc1)C(=O)N[C@@H](CCCCN)C(=O)N[C@@H](CCC(N)=O)C(=O)N[C@@H](CCCNC(=N)N)C(=O)N[C@H](C(=O)N[C@@H](CCCCN)C(=O)N[C@@H](CC(N)=O)C(=O)N[C@@H](CCCCN)C(N)=O)C(C)C)C(C)C)C(C)C)[C@@H](C)O` (H-HSDGIATDSYSRYRKQMAVKKYLAAVLGKRYKQRVKNK-NH2), in assay [1], the EC50 was 17.3 nM. Besides, in assay [2], the 50% inhibitory concentration (IC50) is 208 nM. In addition, in assay [3], the Emax came to 50.4%.

Consider `CC[C@H](C)[C@H](NC(=O)C(C)(C)NC(=O)[C@H](CC(=O)O)NC(=O)[C@H](CO)NC(=O)[C@@H](N)Cc1cnc[nH]1)C(=O)N[C@@H](Cc1ccccc1)C(=O)N[C@H](C(=O)N[C@@H](CC(=O)O)C(=O)N[C@@H](CO)C(=O)N[C@@H](Cc1ccc(O)cc1)C(=O)N[C@@H](CO)C(=O)N[C@@H](CCCNC(=N)N)C(=O)N[C@@H](Cc1ccc(O)cc1)C(=O)N[C@@H](CCCNC(=N)N)C(=O)N[C@@H](CCCCN)C(=O)N[C@@H](CCC(N)=O)C(=O)N[C@@H](CCSC)C(=O)N[C@@H](C)C(=O)N[C@H](C(=O)N[C@@H](CCCCN)C(=O)N[C@@H](CCCCN)C(=O)N[C@@H](Cc1ccc(O)cc1)C(=O)N[C@@H](CC(C)C)C(=O)N[C@@H](C)C(=O)N[C@@H](C)C(=O)N[C@H](C(=O)N[C@@H](CC(C)C)C(N)=O)C(C)C)C(C)C)[C@@H](C)O`, for which the EC50 in assay [1] is 49.4 nM. Moreover, the IC50 in assay [2] turned out to be 51.4 nM. Besides, the Emax in assay [3] is 90.2%.
